Values without a mark were called inactive.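 Rule for the calls: active = curve reaches 10% of the strong reference activator's caspase signal at or below the top valid tested dose; inactive = signal moves in the opposite direction, or the rest.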
Assay: caspase activation in unprimed MEWO cells, dose response, counter-screen for A1 inhibitor project, cell-based, luminescence, dry powder, set 2 (AID 504354)
Settings: caspase-Glo luminescence, 3 h, at 16 µM, hits give high values
Procedure, shortened: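 Test system: unprimed MEWO cell line expressing A1 / Quantity: 2500 cells/well / Evaluation: caspase activity / Incubation: 3 h compound treatment at 37 °C, 1 h reagent at RT / Doses: compound delivered into wells by pin transfer / Detection: CaspaseGlo luminescence / Buffer or medium: RPMI-1640 growth medium with 10% FBS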

SMILES: C/C1=C/C(=O)O[C@@H]2C[C@@H](CC[C@H](C)/C=C\CC1)O[C@@](O)(C1CSC(=O)N1)C2 (stereo partly specified)
- caspase activation: 2.23%
